# C2C12 statin: suppression of simvastatin myotoxicity | AID 602340 | rescue of ATP level, % at 7.49 µM | 330,000 tested, 0.78% active | C2C12 myotubes + simvastatin, ATP luminescence, 48 h; scaled: DMSO 0, geranylgeraniol control 100;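 active = mean ATP rescue above about 67%, or every replicate alone reaching that limit, limit read from the data, passing the limit was not always enough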;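 also: myotubes were challenged with 10 µM simvastatin during compound exposure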
# dFosB act-1: mouse delta FosB homodimer activation. P13346. purified delta FosB, TAMRA-CDK5 oligo fluorescence polarization; percent of positive-control signal above neutral wells. activation, % at 25 µM. 340,000 tested, 0.99% active;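 active = mean activation above about 17%, with every replicate also reaching it, limit read from the data, passing the limit was not always enough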
# Target sequence (P13346 whole entry, looked up): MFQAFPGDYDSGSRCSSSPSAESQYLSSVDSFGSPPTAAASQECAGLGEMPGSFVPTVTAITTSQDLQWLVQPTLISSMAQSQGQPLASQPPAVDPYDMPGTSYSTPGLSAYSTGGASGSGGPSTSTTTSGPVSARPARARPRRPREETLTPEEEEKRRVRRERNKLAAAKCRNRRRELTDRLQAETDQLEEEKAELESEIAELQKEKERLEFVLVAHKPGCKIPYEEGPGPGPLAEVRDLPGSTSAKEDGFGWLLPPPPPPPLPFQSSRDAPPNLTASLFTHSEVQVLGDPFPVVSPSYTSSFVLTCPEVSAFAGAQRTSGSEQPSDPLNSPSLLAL
# S100A4 inh HTS: blocks human S100A4 binding to myosin IIA peptide; P26447; S100A4/TAMRA-MyoIIA peptide fluorescence polarization; inhibition, % at 10.7 µM; 360,000 tested, 0.14% active;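 active = mean inhibition of at least 70% across replicates, with every replicate also reaching that level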
# Target sequence (P26447 whole entry, looked up): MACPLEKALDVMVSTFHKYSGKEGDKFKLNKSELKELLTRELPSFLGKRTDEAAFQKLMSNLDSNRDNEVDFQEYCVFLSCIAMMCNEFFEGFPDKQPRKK
#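 Material: S100A4 monomer protein | Medium: HEPES pH 7.2 with CaCl2, KCl, NaCl, DTT, Triton | Reagent: Labelled myosin peptide probe, 5 nM | Doses: One dose per compound | Times: 5 min incubation before reading | Benchmarks: Neutral control DMSO, positive control TFP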
# CAL PDZ FP-1: blocks peptide binding to the human CAL PDZ domain. purified CAL PDZ, TMR-peptide fluorescence polarization, 1 h. inhibition, % at 24.9 µM. 300,000 tested, 0.92% active;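 active = mean inhibition of at least 30% with at least half of replicates also reaching 30%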;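 also: 0% = DMSO neutral control and 100% = excess unlabeled competitor peptide PRC23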
# CAL PDZ FP-2: blocks peptide binding to human CAL PDZ domain. 330,000 tested, 0.02% active. purified CAL PDZ, TMR-peptide fluorescence polarization, 1 h. inhibition, % at 20 µM;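 active = highest replicate inhibition of at least 40%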;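 also: plate controls were DMSO neutral control wells for no effect and unlabeled competitor peptide control wells for full effect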
#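 Test system: purified CerCALP PDZ construct; Compound dosing: one concentration, 20 µM compound; Also added: TMR-labelled reporter peptide T*-PRC34 bound in PDZ groove; Read-out: inhibition from polarization loss; Controls: unlabelled peptide and DMSO controls; Signal: FP readout, S and P plane fluorescence; Incubation: 1 h at RT.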
# CDK5 p35 inh: CDK5/p35 (human) kinase inhibition; Q00535+Q15078; Recombinant CDK5/p35, ADP-Glo luminescence, 60 min; inhibition, % at 10 µM; 330,000 tested, 0.01% active; AID 488839;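 active = highest replicate inhibition of at least 50% and at least 75% of replicates reaching 50%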;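 also: plate controls were DMSO neutral control for no effect and GW8510 at 10 µM for full effect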
# dFosB act-2: delta FosB (mouse) homodimer activation; activation, % at 24.9 µM; 2,400 tested, under 10 active; shares compounds with dFosB act-1; AID 588690; purified delta FosB, TAMRA-CDK5 oligo fluorescence polarization; normalised: neutral wells 0, positive control 100;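 active = highest replicate activation at or above 34% and every replicate reaching that threshold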;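 also: higher polarization means more probe DNA bound by delta FosB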
# Active calls of the source: *; x = no result shown. A selection: hits, their analogues and other compounds. The true share with any hit is near 2%.
SMILES,C2C12 statin,dFosB act-1,S100A4 inh HTS,CAL PDZ FP-1,CAL PDZ FP-2,CDK5 p35 inh,dFosB act-2
O=C(N/N=C/c1cccnc1)c1cc2ccccc2o1,2,-18,-2,1,-2,-2,x
COc1ccc(-c2noc(CCC(=O)NCc3ccco3)n2)cc1,23,-1,7,6,0,0,x
CN(C)CCCN1C(=O)c2cccc3cccc(c23)C1=O,26,20*,-5,0,0,0,3
Cc1ccc(-n2nc3c(=O)n(CC(=O)NCc4ccccc4)nc(C)c3c2C)cc1,-3,21*,-1,-4,0,-3,0
CO[C@H]1CN(C)C(=O)c2cc(NC(C)=O)ccc2OC[C@@H](C)N(Cc2ccccn2)C[C@@H]1C,-1,x,1,x,x,x,x
CC(C)(C)c1ccc(-c2n[nH]c(=S)n2CC2CCCO2)cc1 (stereo not given),0,-12,1,-2,-1,-6,x
CN(C)S(=O)(=O)c1ccc(N2CCCC2)c(C(=O)Nc2ccc(C(N)=O)cc2)c1,3,-6,2,4,-2,3,x
Cc1ccc(OCCCCN(C)Cc2ccccc2)c(Br)c1,-24,25*,6,3,-2,0,0
COc1ccc(NC(=O)c2cc3ccccc3oc2=O)cc1,-5,x,0,x,x,x,x
COc1ccc(CCNc2ccc(C(CC(N)=O)NC(=O)c3ccccc3)cc2[N+](=O)[O-])cc1 (stereo not given),5,32*,x,-6,0,1,-2
O=[N+]([O-])c1cc(Cl)ccc1Sc1ccccn1,x,4,-5,-3,0,0,x
O=C(NNC(=O)c1ccc(Br)s1)c1cccc(S(=O)(=O)N2CCCC2)c1,-6,3,3,11,0,0,x
CCC(C)C(NC(=O)c1ccccc1NC(=O)c1ccco1)C(=O)NC1CCCCC1 (stereo not given),-21,31*,x,-1,0,-2,1
COc1cccc(OCCNC(=O)Nc2cc(F)c(F)cc2Cl)c1,-4,74*,4,-4,-2,0,-1
Cc1ccc(NC(=O)CSc2nnnn2-c2ccc3c(c2)OCO3)cc1C,x,40*,x,3,-2,0,0
O=C(Nc1ncn[nH]1)c1cc(S(=O)(=O)Nc2cccc(C(F)(F)F)c2)ccc1Cl,x,58*,0,1,0,0,1
COC(=O)c1cnc(Nc2nc(C(N)Cc3ccc(Cl)cc3)cs2)nc1C(F)(F)F (stereo not given),-7,x,-1,x,x,x,x
COC(=O)c1ccc(NC(=S)NNC(=O)CC(C)C)cc1,x,5,x,1,-1,1,x
CSc1ccc(S(=O)(=O)NCC(=O)OCC(=O)NCc2ccco2)cc1[N+](=O)[O-],10,0,-3,-1,-1,-1,x
CCOC(=O)C1=C(CC)Nc2ccccc2N/C1=N\S(=O)(=O)c1ccccc1F,27,-7,2,-8,-1,-1,x
COc1ccc(S(=O)(=O)N2CCOCC2)cc1C(=O)NCc1ccccc1CN1CCCC1,3,-3,-12,-5,-2,1,x
Cc1ccc(C)c2c1[nH]c1ccc([N+](=O)[O-])cc12,-25,21*,x,-1,-1,12,0
Cc1ccc(Nc2nc(N)c([N+](=O)[O-])c(NCc3ccccc3)n2)cc1,x,47*,3,x,0,0,0
Cc1ccc(Cn2c(CCNc3nc(-c4ccc(C)cc4)cs3)nc3cc(C(=O)NCCCO)ccc32)cc1,16,23*,-5,-2,1,0,1
Cc1cc(C)cc(C(=O)Nc2ccc(NC(=O)Cc3ccccc3)cc2)c1,-23,43*,3,x,-1,0,5
SMILES,C2C12 statin,dFosB act-1,S100A4 inh HTS,CAL PDZ FP-1,CAL PDZ FP-2,CDK5 p35 inh,dFosB act-2
Cc1ccc(C)c(CN2C(=O)c3ccccc3S(=O)c3ccc(C(=O)NCCCN4CCCC4)cc32)c1 (stereo not given),-11,25*,8,-6,-4,1,4
Cc1cc(N2CCN(Cc3nc(-c4ccc(F)cc4)oc3C)CC2)cc(C)n1,x,-6,9,0,-3,0,x
CCOC(=O)c1cnc(SCC(=O)Nc2sc(C)c(C)c2C#N)nc1N,-8,45*,x,-5,0,5,-1
Cc1ccc(-n2nc3c(=O)n(CC(=O)NCCc4ccc(Cl)cc4)nc(C)c3c2C)cc1,7,51*,1,-5,-2,1,0
Cn1c(N)cc(=O)[nH]c1=S,2,0,0,-2,0,1,x
CNC(=O)C[C@H]1C(=O)N(C2CCCCC2)C[C@@H]1C,-2,x,-2,x,x,x,x
COc1cccc2sc(NNC(=O)C3=COCCO3)nc12,8,-7,-3,-5,-1,0,x
CCCCC[C@H](C)N1C[C@H](COCc2ccccc2)Oc2cc(N3CC[C@@H](O)C3)ccc2S1(=O)=O,x,x,1,x,x,x,x
O=C(CSc1nnc(-c2ccc(Br)cc2)o1)Nc1cccc2ccccc12,-33,30*,-7,x,-3,2,0
Cc1cc(C)cc(NC(=O)C(OC(=O)c2ccc(NC(=O)CC#N)cc2)c2ccccc2)c1 (stereo not given),12,28*,-4,-7,-3,1,3
CCN(CC)CCCNc1nc(N)c([N+](=O)[O-])c(NCCO)n1,x,8,0,x,0,-3,x
CCn1c2ccccc2c2cc(NC(=O)C(C)OC(=O)c3ccc(NC(=O)CC#N)cc3)ccc21 (stereo not given),-53,18*,3,4,0,-2,7
COc1ccc(-c2nc3ccccc3o2)cc1NC(=O)c1ccc(Br)o1,-50,73*,x,-6,0,1,-1
O=C(c1ccc(F)cc1)N1CCC(N2CCOCC2)CC1,x,-3,x,-2,-2,-1,x
Cc1cc(C)c2sc(N(CCCN(C)C)C(=O)CN3C(=O)c4ccccc4C3=O)nc2c1,7,31*,-2,-5,-4,-2,-15
CCc1ccc(OCC(=O)NNC(=O)Cc2c(F)cccc2Cl)cc1,x,29*,0,-2,-2,1,-4
O=C1C2=C(NC(=S)NC2c2ccc(Cl)cc2)NC(c2ccc(Cl)cc2)N1c1ccc(Cl)cc1 (stereo not given),41,82*,x,-6,-1,1,0
COc1ccc(-c2cc3c(=O)n(CC(=O)Nc4cccc(Cl)c4)ncn3n2)cc1,-9,42*,-4,-1,-2,x,2
